Measurements from the EternaBench riboswitch data.

Test system: MS2 coat protein
Assay: apparent Kd, MS2 coat protein; higher = weaker binding; RNA-MaP array; FMN 200 µM where present
How it was run: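 Two titrations, one without ligand and one with constant ligand, were run with SNAP-549-labelled MS2 coat protein from 0.7 or 1.5 nM, doubling to 3 µM. The targets were designs transcribed by stalled E. coli RNA polymerase on Illumina sequencing-chip clusters, in 100 mM Tris-HCl pH 7.5, 80 mM KCl, 4 mM MgCl2, BSA, DTT, yeast tRNA and Tween-20. The apparent Kd is the median of filtered per-cluster binding-curve fits, with green signal normalised to red-channel RNA signal and control-cluster median Fmax.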

[1] = designed as: OFF switch for flavin mononucleotide, no ligand
[2] = ligand present: flavin mononucleotide, designed as: OFF switch for flavin mononucleotide
[3] = designed as: ON switch for flavin mononucleotide, no ligand
[4] = ligand present: flavin mononucleotide, designed as: ON switch for flavin mononucleotide

Row | Sequence | apparent Kd [1] | apparent Kd [2] | apparent Kd [3] | apparent Kd [4]
1 | GUGUACAGAGGAUAUACAUGAGCUAGGAAACUAGCAAACUCACAUGAGGAUCACCCAUGUAGAAGGCUGUACAC | 264 nM | 54.7 nM |  | 
2 | UUACUAUUACAGAAGGUUUAAUAAUAUAUAAAAGAAGGAUAUGUAACAUGAGGAUCACCCAUGUUUCACCCACAUGAGGAUCAU | 10.8 nM | 10.4 nM |  | 
3 | CAAUUUAUUACAGGAUAUACAAUACAAUGAUUAGUAGAAGGGUAUAAUACAUGAGGAUCACCCAUGUCAUGUGUCAUAAUAACC | 35.8 nM | 23.9 nM |  | 
4 | GGGUCAACAUGAGGAUCACCCAUGUAGGAUAUCGCUAUUGUAAUCAUGAAACAUGAUUACAAUAGCGAGAAGGACAUAUGCGGG | 42 nM | 74.1 nM |  | 
5 | GAGAUGUGAGGAUAUCUAGACCGCGGAAGAGCCGCAGUCCGAGAGAAGGCACAUGAGGAUCACCCAUGUGAUGA | 33.4 nM | 61.2 nM |  | 
6 | GCCCUCGCUGAGGAUAUUAUCUGGCUCGACUGAUAAGAAGGCAGUACAUGAGGAUCACCCAUGUGGUUCGUUCG | 50.5 nM | 142 nM |  | 
7 | AGUUUUGUACAUGAGGAUCACCCAUGUUAAUAUGUGGUAGUCAGAAGGCAUUGUUAGUGUUUAUAUGAGGAUAUGAUUAGGCAG |  |  | 46.6 nM | 24.6 nM
8 | GUUAUAUUUAGUUCAUACUAUAUGAUAGAAGGUGAAAUAUAGACAUGAGGAUCACCCAUGUAAUUCAAGGAUAUGUAGUUACUC |  |  | 29.9 nM | 21.5 nM
9 | CACCGUUAAGUAGGAUAUCGUACAUGAGGAUCACCCAUGUAAUAAAUGAGAAUUUCGGAUGUAUGCGAGAAGGACUAAAUCGGC | 49.3 nM | 43 nM |  | 
10 | UCGUACAUUCGAGGAUAUCGGUGAUAAAUAAUACGAGAAGGCGAUUGUGGGAAUAACGCCUUAGACAUGAGGAUCACCCAUGUA |  |  | 72.4 nM | 62.6 nM
11 | GACAUUGACAAGAAGGCAAACAUGAGGAUCACCCAUGUUCUGCAUGUAUAUUGAGGAUAUUGCCAAUGUAUGUGGAUCACCCAA | 6.25 nM | 15.2 nM |  | 
12 | GUUUUCGCAUGAGGAUAUGCUCGCAUUUUAAGAGCAGAAGGUAUGUCUUUAGACAUGAGGAUCACCCAUGUAUUUAUCAUUGAA |  |  |  | 28.2 nM
13 | GCCUUAUCGGUCAGGAUAUACAUUUGUUAGUUGUUGUAGAAGGGACAUGAGGAUCACCCAUGUACAUUACAUUG | 22.4 nM | 40.3 nM |  | 
14 | UAGCCUGUAGGAGUGGAAGCCGGUAGAAGGCAGCAUUGAUGGACCGACAUGAGGAUCACCCAUGUUGAGGAUAUACCGGGCACU | 39.3 nM | 247 nM |  | 
15 | UUCAUGUGAGGAUAUGCGGCAUCAGGUGGGCCUGUCGCUGAGCAGAAGGCACAUGAGGAUCACCCAUGUGCUCC | 16.4 nM | 41.6 nM |  | 
16 | GUCAGCUCGUGAGGAUAUACAACAUUGCUUCGGCAGUGUAUUAAGAUCACAUGAGGAUCACCCAUGUAGAAGGCACGAGCUGAU | 14.1 nM | 243 nM |  | 
17 | GUGCACACUCGAGGAUAUCGGAGUUUUCUCCUUCGAGAAGGCGAUUCGUGCCGUGUUAUUCUGGACAUGAGGAUCACCCAUGUG |  |  | 110 nM | 36.5 nM
18 | CAAUCUCAGAUAGGAUAUAUAGGAUAACUUAAGACCUAACAUGAGGAUCACCCAUGUGAUUAUUCGUAGAAGGAUCAUUGAACU |  |  | 226 nM | 244 nM
19 | CGCUCAAGAGAGAAGGAUAGAAUCAGAAGGCGUAACAUGAGGAUCACCCAUGUUUAGUAGUGUAACGAGGAUAUGAAAUGAGCG | 9.61 nM | 10.8 nM |  | 

Row | Sequence | apparent Kd [1] | apparent Kd [2] | apparent Kd [3] | apparent Kd [4]
20 | GUCAUGUUAGGAUAUCUGGCAUGUGACUUCGGUCACUGUCCAGAGAAGGAACAUGAGGAUCACCCAUGUUGGAC | 75.1 nM | 57.1 nM |  | 
21 | GGCGGCGGACAAGGAUAUAAGACGCGGACCAAAUUAGAAGGUGUCAUCUGGCAAUGCGAAAGCAGACAUGAGGAUCACCCAUGU |  |  | 78.9 nM | 72.7 nM
22 | UGUUCUAUGUAGAAGGCCCAUAUCUGUUUUUAGGGAGGAUAUACAUGAGGAUCACCCAUGUGUAGAGCUGGUGGACUGGUCAGC | 13.7 nM | 40.1 nM |  | 
23 | UUACGUACGUAUGAGGAUAUCCAUAAUAAGACAUGAGGAUCACCCAUGUAAACAAAACAAUAAUGGGAGAAGGCAUACGUACGAA |  |  | 64.1 nM | 101 nM
24 | AGUGUCAUCGAGAAGGCCUCAACAUGAGGAUCACCCAUGUUGCAAAAUGGGAGGAUAUCGCGCGUUCUAAAACGUUUCGUAGCA |  |  | 54.1 nM | 18 nM
25 | CGGAGGUCAGGAUAUGCAUGGCGGGACUUGCGUCGUGGCGUGCAGAAGGGACAUGAGGAUCACCCAUGUGGAGA | 83.2 nM | 259 nM |  | 
26 | GACUUGUUAGGAUAUCUUACAUUUGCAUCAUAGUAACCUUUGGAGAAGGGACAUGAGGAUCACCCAUGUUUGGA | 40.1 nM | 36.6 nM |  | 
27 | UUUAUGUGAGGAUAUCAGUAGUAAAAAAAUAAAAUUACUACUGAGAAGGCACAUGAGGAUCACCCAUGUCCUUC | 18.6 nM | 20 nM |  | 
28 | AGAUCUACAGGAUAUACAUGAAAGAUCAUCAUGACCCUUCAACAUGAGGAUCACCCAUGUAGAAGGGUAGAUCA | 27.7 nM | 13.5 nM |  | 
29 | CCAGGCUGUGUGAGGAUAUGCUGGUCCUUGGAUCAGCAGAAGGCACAUGAGGAUCACCCAUGUGAAAAGCUUGG | 17.4 nM | 57.6 nM |  | 
30 | AUAAUGCGAGGAUAUACAUGAGGAUCACCCAUGUAAUUCCAUCGGAGAGCCACAUUUCGUAGAAGGUGCAUUUA | 15.4 nM | 15.4 nM |  | 
31 | GGGUGUGAAGGAUAUACAUGAGGAUCACCCAUGUGAGAGGAGGAGGUUGAGGAGGUUGGUAGAAGGUCAGGAGG | 169 nM | 142 nM |  | 
32 | AAUUAUUAUUGAGGAUAUCGUAUUGAAACAAUACGAGAAGGCGGUAUAAACAUGAGGAUCACCCAUGUGAGCCUGAUGCUUAUG | 28.4 nM | 58.9 nM |  | 
33 | UUACUUUUACAGAAGGUUUAAUAAUAUAUAAAAGAAGGAUAUGUAACAUGAGGAUCACCCAUGUUUCACCCAUAUGAGGAUCAU | 7.18 nM | 6.98 nM |  | 
34 | UAUUUGCAAGGAUAUGAUUUAAGUAACAUGAGGAUCACCCAUGUUUUUCCGUUGUUAUGUUCAGAAGGUGCGUGAU | 58.6 nM | 74.9 nM |  | 
35 | AAAUUGCUAGAGGAUAUCGGAUAGGAUCUAUUGCGAGAAGGUUGGACAUGAGGAUCACCCAUGUUCUGUUGGGA | 25.8 nM | 25.8 nM |  | 
36 | AGUAUGUACGCAGGAUAUACAUGAGGAUCACCCAUGUGGAACAGUGUAGUGCUAGUUGAUCCUCAGUAGAAGGGCGGUCGAAUA | 62.5 nM | 91.6 nM |  | 
37 | GUAUUUAGAUAAGGAUAUAAGUCUAGGACAUGAGGAUCACCCAUGUGUGUCUUAGAAGGUAUUUGGGUAAUAUUGUUACAGUAA |  |  | 160 nM | 114 nM
38 | GGUGGACAUGAGGAUCACCCAUGUGAGGAUAUCGGCUAUCUACUCGCUGACGGCUGCUCGAGAAGGCGCAUUGU | 62.1 nM | 58.8 nM |  | 

Row | Sequence | apparent Kd [1] | apparent Kd [2] | apparent Kd [3] | apparent Kd [4]
39 | AGCGUACAUGUUAGGAUAUGCUGUAGGAAUACUCAGCAGAAGGAACAUGAGGAUCACCCAUGUUUGUCCGUUCU | 14.5 nM | 23.9 nM |  | 
40 | CUGGAAUACAGACAUGAGGAUCACCCAUGUUUAAGGGAGGCACAGGAUAUGUCGACGCACCAUAGACAGAAGGGUGACUUGCUU |  |  | 47.8 nM | 20.3 nM
41 | AGCUGUGGCCGAGGAUAUCUAUCUCCAAUAACCGAAAUAUAAUCGGACAUGAGGAUCACCCAUGUAGAGAAGGCGGUCUCAGCA | 20.7 nM | 36 nM |  | 
42 | GAUCAGCUUGUGAGGAUAUCCGGGCUUAAAGGCUAGGAGAAGGUACAUGAGGAUCACCCAUGUAGAGUCCUGGG | 73.8 nM | 111 nM |  | 
43 | UGGUGUGAGCUAUCACAUGACUGGGAGGAUAUGACAUGAGGAUCACCCAUGUGGGAUCUAAAUUGUCAGAAGGCUCGAUCUGGG | 750 nM | 208 nM |  | 
44 | GUUAGUUAAGGAUAUACUGGGAGCUGCGGCGUCUCGCCGCAACAUGAGGAUCACCCAUGUAGAAGGUGGCCAUU | 765 nM | 425 nM |  | 
45 | CCUAUGUGAGGAUAUCACUGGUCUUUUCAUUAGAUGAUCAGUGAGAAGGCACAUGAGGAUCACCCAUGUCAGUG | 90.7 nM | 26.7 nM |  | 
46 | UUAAAUCGAAACAUGAGGAUCACCCAUGUGUUGUAAUUAACAUAGGAUAUGUAUAUACUUUUUAAAUAGAAGGAUGAUAAUACU |  |  | 16.1 nM | 11.6 nM
47 | UUGGACGUCGUAGGAUAUGUAGGAUAUUCCUACAUGAGGAUCACCCAUGUUCACAUGGAAGAAGGACAGAAGGACGAUGUCCAU |  |  | 502 nM | 5.8 nM
48 | UAUGCGAGAGGAUAUACAUGAGGAUCACCCAUGUGUCCGACACAAUUCAGUUGCAUAUGUAGAAGGCUUGCGAC | 14.4 nM | 19.6 nM |  | 
49 | GCAUUGAGUGUGAGGAUAUGCUGGUCCUUGGAUCAGCAGAAGGCACAUGAGGAUCACCCAUGUGAAUACAAUGC | 20.9 nM | 116 nM |  | 
50 | GGUGGACAUGAGGAUCACCCAUGUGAGGAUAUCGGCUAUCUACUCGCUGACGGUUGCUCGAGAAGGCACAUUGU | 126 nM | 206 nM |  | 
51 | GAUCCUUCUGUUAGGAUAUGCUUUGGGCUUCCGCAGCAGAAGGAACAUGAGGAUCACCCAUGUCCAAUACCAUC | 42.6 nM | 41.8 nM |  | 
52 | AAGGUGAGUCAAGGAUAUCCGGGCUGAAUGCCAGGAGAAGGUGACAUGAGGAUCACCCAUGUCUCUCCGAGCAUGGUAUUCUCA | 148 nM | 138 nM |  | 
53 | UUAUAAAAUAUAGGAUAUGGAAACAUGAGGAUCACCCAUGUAUGAUAAGAUAAAUUAUGAUAUAGCCAGAAGGAUACAAUUUUU |  |  | 37.3 nM | 35 nM
54 | AAAAAACAUGAGGAUCACCCAUGUGAGGAUAUCUGUAUCCAAAAGGAAGUGUAGGAUCAGAGAAGGCACUAGGA | 68.1 nM | 123 nM |  | 
55 | AGUAACAUGCUCAACAUGAGGAUCACCCAUGUACUCUCUUGUAAGGAUAUACAAUCGUAUUGAUAGUAGAAGGUACCAAUUAAG |  |  | 52.7 nM | 51.9 nM
56 | UCAUGUUAGCAGGAUAUGCUAUUUAUUUUUUAUGCAGAAGGGCUUACAUGAGGAUCACCCAUGUAUUAAGUUUU | 154 nM | 19.1 nM |  | 
